Hits are enriched below; roughly 9.6% of the tested compounds scored in any of these assays.
PMI act satM6P: human PMI activators, high substrate, primary screen, biochemical, fluorescence intensity, near-saturating mannose 6-phosphate. Mannose-6-phosphate isomerase (Homo sapiens), P34949. coupled PMI enzyme assay, resazurin fluorescence, 20 min; stronger effect = higher value; 1 = untreated enzyme, 0 = substrate-free blank. activation factor at 20 µM. 190,000 compounds, 0.34% hits;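 active means activation factor of 2 or more at 20 µM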
Target sequence (P34949 whole entry, looked up): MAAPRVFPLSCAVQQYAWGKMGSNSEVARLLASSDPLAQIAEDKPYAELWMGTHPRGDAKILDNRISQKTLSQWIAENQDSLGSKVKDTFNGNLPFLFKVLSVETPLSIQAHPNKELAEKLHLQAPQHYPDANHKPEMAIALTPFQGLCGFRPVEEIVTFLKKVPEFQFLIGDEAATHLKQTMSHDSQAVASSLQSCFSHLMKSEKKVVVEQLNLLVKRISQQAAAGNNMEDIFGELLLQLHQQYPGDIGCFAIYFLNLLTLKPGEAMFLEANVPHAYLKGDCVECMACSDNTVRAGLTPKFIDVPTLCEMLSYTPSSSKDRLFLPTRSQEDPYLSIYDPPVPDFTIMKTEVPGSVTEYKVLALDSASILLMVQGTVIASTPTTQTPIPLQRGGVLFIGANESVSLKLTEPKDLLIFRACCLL
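Test system: human phosphomannose isomerase with PGI, G6PDH, diaphorase coupling enzymes; Amount: PMI at 15 ng/mL final; Reagent: Mannose-6-phosphate 1.0 mM (near-saturating) plus 0.22 mM NADP+; Timing: 20 min, room temperature; Technique: resorufin fluorescence at Ex 544/Em 590 nm; Dosing: 20 µM single dose.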
Lmaj promast: Leishmania major promastigote growth inhibition, primary screen. 200,000 compounds, 9% hits. inhibition, % at 10 µM. AID 1063, 2008. Leishmania major promastigotes, resazurin fluorescence viability; in the data active means inhibition above about 50%;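 further: promastigotes grown with compound for 44 hours at 28 °C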
PMI activator: activators of human PMI, primary screen, biochemical, fluorescence intensity, near-Km mannose 6-phosphate. Mannose-6-phosphate isomerase (Homo sapiens), P34949. purified human PMI, coupled resazurin fluorescence, 20 min; stronger effect = higher value; 1 = vehicle control, 0 substrate-free wells. activation factor at 20 µM. 190,000 compounds, 0.005% hits;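 active means activation factor of 2 or more at 20 µM, relative to plate controls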
PTEN del growth: growth suppression of PTEN-null HCT116, primary screen, cell-based, CellTiter-Glo | 140,000 compounds, 1.2% hits | HCT116 PTEN-null viability, 60 h; stronger effect = lower value | AID 827, 2007 | viability, % at 10 µM;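 active means viability at or below a set limit, 4 SD under the median of all tested compounds, cut at about 3.7% in these data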;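 further: PTEN knockout HCT116 line with beta catenin targeted HCT116 as companion control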
HCT116 bCat-KO: primary screen for growth suppressors in beta-catenin knockout HCT116 cells (colon tumor, human); HCT116 beta-catenin knockout viability, CellTiter-Glo, 60 h; stronger effect = lower value; 140,000 compounds, 1.5% hits; viability, % at 10 µM; AID 818, 2007;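 active means viability at or under a set limit, the compound median less 4 SD, cut at about 6% in these data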;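 further: 0% = Hyamine 1622 control at 20 µM and 100% = untreated cell control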
Lmaj promast 1uM: Leishmania major promastigote growth inhibition, confirmation, 1 µM repeat of primary hits; shares compounds with Lmaj promast; L. major promastigote growth, resazurin fluorescence, 48 h; inhibition, % at 1 µM; 1,100 compounds, 13% hits; AID 1258, 2008;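 active means inhibition above about 50% in both repeat tests, limit read from the data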
The depositor's hits bear a star; x = not tested or not shown.

SMILES	PMI act satM6P	Lmaj promast	PMI activator	PTEN del growth	HCT116 bCat-KO	Lmaj promast 1uM
COC(=O)c1sc(NC(=O)CSc2n[nH]c(N)n2)c(C(=O)OC)c1C	0.8	9	0.9	x	x	x
CC(NC(=O)Nc1ccc(Br)cc1)C(C)(C)C (stereo not given)	1	15	1	x	x	x
CN1CCCCc2c1[nH]c1ccccc1c2=O	1	98*	1	99	93	-3
Cc1ccc(-c2cc(C(F)F)nc(NCc3cccnc3)n2)cc1	0.8	57*	0.8	36	15	3
COc1ccc(OC)c(-c2csc(NC(=O)Cc3cccs3)n2)c1	0.8	20	0.8	x	x	x
CS(=O)(=O)c1ccc(C(=O)N2CCN(Cc3ccccc3)CC2)cc1	1.1	-3	1	x	x	x
COc1ccccc1-n1c(SCC(=O)NC2CCS(=O)(=O)C2)nc2cc([N+](=O)[O-])ccc21 (stereo not given)	1	0	0.9	94	93	x
CCCSc1nsc(SCCC)c1C#N	1	-3	1	101	97	x
CC(=O)/C=C/n1c(=S)oc2ccccc21	0.7	100*	1	5	5.3*	18
CCOc1ccc(S(=O)(=O)N2Cc3ccccc3CC2C(=O)NCCCn2ccnc2)cc1 (stereo not given)	1.1	98*	1.1	106	90	-8
c1ccc(-c2nc3cc4ccccc4cc3[nH]2)nc1	0.8	100*	0.9	40	40	-5
O=C(OCc1nc2ccc(Cl)cc2n1CCO)c1ccccc1	0.9	-1	0.8	88	81	x
CC(=O)Nc1ccc(CN2CCN(c3cccc(C(F)(F)F)c3)CC2)cc1	0.9	91*	0.9	88	88	x
CC(C)(C)c1cc(CSC(=S)NC2CCS(=O)(=O)C2)c(Br)c(C(C)(C)C)c1 (stereo not given)	0.8	95*	0.8	x	x	8
c1ccc(CNc2nc(-c3cccs3)nc3ccccc23)cc1	1	99*	0.9	85	93	59*
COc1nc(Cl)cn(-c2ccc(C)cc2)c1=O	1.1	-4	1.1	101	92	x
O=C(Nc1nc(-c2ccccc2)nc2ccccc12)c1ccc(F)cc1	1.1	8	1.1	x	x	x
COc1ccc(C(=O)NCC2OCCc3ccccc32)c(O)c1 (stereo not given)	0.9	53*	0.9	98	98	-6
Cc1ccc(OCc2nc(C#N)c(NCc3ccc4c(c3)OCO4)o2)cc1	1	98*	0.9	101	93	-18
COc1ccc(C(=O)CCN2CCN(c3ccccc3F)CC2)cc1	0.8	79*	0.8	x	x	1
O=c1c(C=NCCN2CCNCC2)c(-c2ccccc2)[nH]n1-c1ccc([N+](=O)[O-])cc1	0.8	101*	0.9	x	x	28
CCOc1ccc(N(Cc2ccccc2F)C2=NC3CS(=O)(=O)CC3S2)cc1 (stereo not given)	0.8	48	0.8	x	x	x
O=C1c2ccccc2-c2onc3ccc(Oc4ccccc4)c1c23	0.6	100*	0.9	1.5*	1.9*	-13
CCOC(=O)COc1ccc(/C=C2/SC(=Nc3ccccc3)N(Cc3cccnc3)C2=O)cc1OC	0.9	60*	0.8	83	91	-8
CN(C)c1ccc(/C=C/c2cc[n+]([O-])cc2)cc1	0.7	-4	1.1	96	95	x
C=CCn1c(C)cc(C(=O)COc2ccc(C)nc2[N+](=O)[O-])c1C	0.6	0	0.9	13	12	x
Cc1nnc(Sc2nc3ccccc3o2)c2ccccc12	0.9	64*	0.8	16	18	-3
CCCCNC(=O)c1cn(-c2ccc(OCC)cc2)c(=O)c2cc(OC)c(OC)cc12	0.9	-8	0.9	82	87	x
COC(=O)C1=C(N)N(c2ccc(F)cc2)C2=C(C(=O)CCC2)C1c1ccc2c(c1)OCO2 (stereo not given)	0.9	72*	0.9	79	79	15

Assay outcomes from PubChem.
